Screening results (PubChem BioAssay)
Ins promoter up = insulin promoter activators in MIN6 cells, imaging, high-content screening, mouse beta cells | MIN6 insulin promoter-GFP reporter; stronger effect = higher value | z-score at 5 µM | 190,000 tested, 0.3% active;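 active = z-score above 3 at 5 µM with at least 500 cells counted in the well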
NPY Y2 blocker = NPY-Y2 receptor antagonists, primary screen, cell-based. 140,000 tested, 0.99% active. inhibition, % at 2.7 µM. Neuropeptide Y receptor type 2 (Homo sapiens), P49146. NPY-Y2 expressing cells, antagonist mode; in the data active = inhibition above about 17%;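 note: 0% = vehicle with agonist challenge and 100% = reference antagonist with challenge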
NPY-Y1 PAM-ag = NPY-Y1 receptor potentiators or agonists, primary screen, cell-based. NPY-Y1 expressing cells, potentiator/agonist activation. activation, % at 3.6 µM. 220,000 tested, 0.37% active; in the data active = activation above about 33%, passing the limit was not always enough;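 note: cells stimulated with NPY at EC10 then isoproterenol at EC100; 0% = low agonist plus stimulus and 100% = saturating agonist plus stimulus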
Target sequence (P25929 whole entry, looked up): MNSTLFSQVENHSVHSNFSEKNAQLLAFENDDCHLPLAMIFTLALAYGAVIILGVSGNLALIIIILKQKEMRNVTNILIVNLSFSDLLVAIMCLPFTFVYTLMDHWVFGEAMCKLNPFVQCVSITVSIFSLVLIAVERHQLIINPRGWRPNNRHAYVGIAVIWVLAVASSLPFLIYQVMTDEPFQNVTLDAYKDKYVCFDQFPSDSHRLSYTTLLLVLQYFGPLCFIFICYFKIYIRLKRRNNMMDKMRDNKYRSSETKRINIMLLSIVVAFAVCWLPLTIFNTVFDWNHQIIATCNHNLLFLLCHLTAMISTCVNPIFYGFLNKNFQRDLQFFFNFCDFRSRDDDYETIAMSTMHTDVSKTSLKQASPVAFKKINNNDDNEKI
NPY Y1 blocker = NPY-Y1 receptor antagonists, primary screen, cell-based | Neuropeptide Y receptor type 1 (Homo sapiens), P25929 | HEK293-CNG Y1 cells, membrane potential fluorescence; NPY at EC95, then isoproterenol | 200,000 tested, 1% active | inhibition, % at 3.6 µM;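 active = inhibition above the campaign mean inhibition of all tested compounds plus 3 SD, cut at about 20% in these data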;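 note: 0% = DMSO wells given NPY plus isoproterenol and 100% = isoproterenol alone without NPY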
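Material: HEK293 cells with Y1 receptor plus CNG channel; times: compound incubation 1 h at room temperature, readout 45 min post-stimulation; signal: fluorescence, membrane potential probe; read-out basis: fluorescence ratio normalized to % inhibition between controls; benchmarks: full-block control isoproterenol-only wells, zero-block control NPY plus isoproterenol wells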
INS promoter inh = inhibitors of insulin promoter-driven GFP, primary screen, imaging, TRM-6 cells (human fetal islet line), eGFP reporter, cell count. reporter expression induced with tamoxifen. inhibition, % at 2 µM. 130,000 tested, 0.9% active;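 active = inhibition above the mean plus 3 SD, with well images judged a real hit on visual review, cut at about 60% in these data, passing the limit was not always enough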
NPY-Y2 PAM-ag = NPY-Y2 potentiators or agonists, primary screen, cell-based. cells expressing NPY-Y2, potentiator/agonist read-out. Neuropeptide Y receptor type 2 (Homo sapiens), P49146. 220,000 tested, 0.45% active. activation, % at 3.6 µM; in the data active = activation above about 27%;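 note: cells stimulated with NPY near EC25 plus isoproterenol at EC100; 0% = vehicle plus submaximal agonist and 100% = vehicle plus saturating agonist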
Active calls of the source: *; · = not tested or not shown. Compounds with a hit are over-represented: about 2.5% of the library has one in this group of screens.

SMILES	Ins promoter up	NPY Y2 blocker	NPY-Y1 PAM-ag	NPY Y1 blocker	INS promoter inh	NPY-Y2 PAM-ag
Cc1ccc(OCC(=O)N/N=C/c2cccn2C)cc1	·	-1	-34	6	71*	-14
CC(=O)Cc1nsc(NC(=O)c2ccc(COc3ccccc3)o2)n1	-0.83	1	2	0	·	-1
Cc1cc(NC(=O)c2cc3ncc(Br)cn3n2)no1	0.12	-1	-13	1	0	9
CCOC(=O)c1sc(NC(=O)c2sccc2C)cc1C	3.1*	0	-3	0	13	6
C(=C\c1ccccc1)/CSc1nnc(-c2cnccn2)n1Cc1ccco1	·	22*	-17	17	42	-16
COc1ccc(-c2nnc(OCc3nc4ccccc4n3C)c3ccccc23)cc1	-0.41	10	-1	8	-14	-7
O=C(NC(Cc1ccccc1)c1nc2ccccc2[nH]1)c1ccc(Cl)c([N+](=O)[O-])c1 (configuration not stated)	0.57	0	47*	-4	·	40*
Cc1sc2nc(SCC(=O)C(C)(C)C)n(Cc3ccco3)c(=O)c2c1C	-0.33	18*	-20	29*	-11	-8
N#CC1=C(N)Oc2n[nH]c(-c3ccccc3)c2C1c1ccsc1 (configuration not stated)	1.4	12	-17	36*	-375	-26
COc1ccc(NS(=O)(=O)c2cccc(NC(=O)NCCCl)c2)cc1	0.01	·	-4	1	·	2
Cc1ccc(C(O)(C(=O)NN(C(=O)c2ccccc2)c2ccccc2)c2ccc(C)cc2)cc1	-0.28	48*	-16	59*	-8	3
O=C(NCC1CCCO1)c1c(O)c2cccc3c2n(c1=O)CCC3 (configuration not stated)	-0.27	2	-7	-1	71*	-11
CCCC(=O)n1nc(-c2ccc(Cl)cc2)nc1SC	·	-1	1	-6	75*	5
CCC1(CC)NC(=O)NC1=O	-0.4	0	7	-1	91*	6
CCOC(=O)/C(=N\Nc1cc(C(F)(F)F)ccc1Cl)N(CC)CC	·	-2	-2	-2	·	8
CCCCN(CC)C(=O)Cc1cn(C)c2ccccc12	-0.28	5	-10	8	-61	-5
Cc1ccccc1Nc1nc(N)c2ccccc2n1	·	·	-8	3	·	12
CC1SC(c2ccccc2)N(CC(O)c2ccc([N+](=O)[O-])cc2)C1=O (configuration not stated)	0.41	·	5	4	-12	11
O=C(COC(=O)c1n[nH]c2ccccc12)NC(=O)NCc1ccco1	-0.34	3	28	0	·	-1
Cc1cc(C2(c3ccc(O)c(C)c3)OC(=O)c3ccccc32)ccc1O	-0.11	5	-17	0	33	-11
CC(=O)c1c(C)oc2ccc(N(C(C)=O)S(=O)(=O)c3ccc(Cl)c([N+](=O)[O-])c3)cc12	0.72	9	3	8	·	-1
CCOC(=O)c1cnc(-c2ccccc2)nc1N	0.4	2	-36	1	95*	9
Cc1ccc(-c2csc(NC(=O)/C=C/c3ccco3)c2C(=O)O)cc1	0.17	·	-6	-2	-21	-15
COc1ccc(CCNCC(O)COc2cccc(Br)c2)cc1 (configuration not stated)	1.6	·	75*	-1	·	63*
COc1ccc(-c2nnn(CCc3nn[nH]n3)n2)cc1	·	8	1	13	75*	-26
SMILES	Ins promoter up	NPY Y2 blocker	NPY-Y1 PAM-ag	NPY Y1 blocker	INS promoter inh	NPY-Y2 PAM-ag
N#CC1=C(N)Oc2n[nH]c(-c3ccncc3)c2C1c1ccsc1 (configuration not stated)	0.28	4	-13	-2	-3	-8
CC1CCN(CCC(=O)N/N=C/c2ccc([N+](=O)[O-])cc2)CC1	·	·	4	-5	·	14
Cc1ccnc(NC2(C(F)(F)F)N=C(c3ccccc3)NC2=O)c1 (configuration not stated)	-0.73	0	-15	1	30	-2
CCc1nc(N2CCCC(C)C2)c2oc3ccccc3c2n1 (configuration not stated)	-0.58	29*	-25	38*	·	-23
Cc1cc(C(=O)CN2CCCCC2)c(C)n1-c1ccc(F)cc1	-0.55	5	-29	3	·	2
COc1ccccc1-c1nnc2n1N=C(C)CS2	0.23	3	1	-3	25	27
COC(=O)C1=CN(C2CC2)C=C(C(=O)OC)C1c1ccc(C(=O)OC)cc1	0.96	6	-15	0	-39	-14
CCOC(=O)c1c(C)c2c(n1C)CCC/C2=N\O	-0.1	32*	-45	39*	12	-16
CN1CCN(/N=C/c2cccc(Cl)c2Cl)CC1	-0.14	2	-12	-1	6	-5
CC1CC(C)CN(C(=O)c2ccc3c(c2NCCO)C(=O)c2ccccc2C3=O)C1 (configuration not stated)	-0.43	-9	55*	-18	39	49*
CCCSc1nnc(C(C)C)n1N	0.1	2	20	-6	-18	1
O=C(Nc1nnc(SCC(=O)N2CCCCC2)s1)C1CCCCC1	·	-1	-11	-2	73*	6
CC(=O)NC1=NN(C(C)=O)C(c2cccs2)S1 (configuration not stated)	0.55	2	5	-5	24	-9
CC(C)(C)CC(C)(C)NCC(O)COc1ccc2c(c1)CCC2 (configuration not stated)	·	17	14	3	-41	-6
CCOc1ccc(-n2c(SCc3ccc([N+](=O)[O-])cc3)nnc2-c2ccccc2)cc1	1.1	149*	-79	66*	-3	-15
O=C(c1ccc2nc(N3CCCCC3)sc2c1)N1CCN(Cc2ccc3c(c2)OCO3)CC1	·	3	-28	3	20	-8
CC(=O)NC(NC(=S)Nc1ccc(N=Nc2ccccc2)cc1)C(Cl)(Cl)Cl (configuration not stated)	0.67	-8	46*	-14	32	33
Cc1cccc(C)c1NC(=O)CN(C)CC(=O)Nc1ccccc1Oc1ccccc1	1.1	·	-2	21*	·	2
CCOC1(c2ccccc2)OC(=O)c2ccccc21 (configuration not stated)	0.1	0	-17	-2	-67	7
C=CCN=c1scc(-c2ccc3c(c2)NC(=O)CO3)n1/N=C(\C)c1ccccn1	-1.1	·	16	-6	-8	34*
CN(C)CCCNC(=O)/C(=C\c1ccc(-c2ccc(Br)cc2)o1)NC(=O)c1ccccc1	·	9	-2	15	0	-5
